Compound activity from PubChem BioAssay.
Rpn11 block: Rpn11 (PSMD14) deubiquitinase inhibitors, primary screen, biochemical, fluorescence polarization, uHTS; 26S proteasome non-ATPase regulatory subunit 14 (Homo sapiens), O00487; human 26S proteasome, Ub4-pepOG fluorescence polarization; 20S core pre-blocked with epoxomicin; inhibition, % at 20 µM; actives 0.59% (n = 360,000); AID 588493, 2011;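 active = inhibition at 20 µM, scaled to each plate's controls, above about 33%, limit read from the data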
Target sequence (O00487 whole entry, looked up): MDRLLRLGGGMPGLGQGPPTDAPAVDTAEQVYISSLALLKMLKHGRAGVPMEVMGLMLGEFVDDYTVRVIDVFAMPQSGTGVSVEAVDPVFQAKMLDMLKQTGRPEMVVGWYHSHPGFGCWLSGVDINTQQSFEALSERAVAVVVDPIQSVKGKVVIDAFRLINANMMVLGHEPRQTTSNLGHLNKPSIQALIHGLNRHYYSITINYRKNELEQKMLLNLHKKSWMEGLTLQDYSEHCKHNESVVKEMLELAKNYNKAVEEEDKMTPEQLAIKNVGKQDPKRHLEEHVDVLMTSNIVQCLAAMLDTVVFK
TPT1 inh: Candida albicans TPT1 enzyme inhibitors, primary screen, biochemical, fluorescence polarization; recombinant caTPT1, FP RNA substrate dephosphorylation; tRNA 2'-phosphotransferase TPT1 (Candida albicans SC5314); AID 1962, 2009; inhibition, % at 5 µM; actives 0.81% (n = 300,000);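 active = inhibition above the mean of all tested compounds plus 3 SD, set per screening campaign, cut at about 24% in these data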
HNF4A DNA FP: change in binding of human HNF4A to DNA, primary screen, biochemical, fluorescence polarization, FITC-DNA. 1 h. activity change, % at 10 µM. actives 0.3% (n = 360,000). AID 1224865, 2016; in the data active = activity change above about 30%, passing the limit was not always enough
PP1 counter: PP1-alpha phosphatase inhibitors, primary screen, counter-screen for PP5 inhibitor project, biochemical, fluorescence, OMFP substrate, single point | Serine/threonine-protein phosphatase PP1-alpha catalytic subunit (Homo sapiens), P62136 | purified PP1alpha | inhibition, % at 6.7 µM | actives 0.9% (n = 320,000);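 active = inhibition above the mean inhibition of all tested compounds plus 3 SD, computed separately for each screening campaign, cut at about 15% in these data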
Target sequence (P62136 whole entry, looked up): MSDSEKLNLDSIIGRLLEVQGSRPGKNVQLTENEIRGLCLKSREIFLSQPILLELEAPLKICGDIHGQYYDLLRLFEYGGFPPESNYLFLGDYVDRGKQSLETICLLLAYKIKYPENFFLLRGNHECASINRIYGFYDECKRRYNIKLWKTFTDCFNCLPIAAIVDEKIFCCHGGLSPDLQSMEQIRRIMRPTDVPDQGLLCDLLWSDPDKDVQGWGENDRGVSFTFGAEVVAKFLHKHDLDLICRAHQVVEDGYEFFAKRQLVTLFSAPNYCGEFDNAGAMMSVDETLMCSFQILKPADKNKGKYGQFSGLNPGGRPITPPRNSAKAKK
CSN inh: inhibitors of CSN-mediated cullin deneddylation, primary screen, biochemical, fluorescence polarization, uHTS | Purified CSN, SCF-Nedd8-OG deneddylation | actives 0.38% (n = 360,000) | inhibition, % at 12.5 µM | AID 651999, 2013 | COP9 signalosome complex subunit 5 (Homo sapiens), Q92905;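 active = pattern-corrected inhibition above about 35%, with an unprinted fluorescence ratio check between 0.5 and 1.5, limit read from the data, passing the limit was not always enough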
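Detection – fluorescence polarization · System – HEK293T-derived human Csn5 enzyme · Controls – substrate-only high control, full reaction low control · Timing – 90 min, room temperature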
NadD block: inhibitors of S. aureus NadD, primary screen, biochemical, colorimetric, uHTS; Nicotinate-nucleotide adenylyltransferase NadD (Staphylococcus aureus N315); inhibition, % at 20 µM; purified NadD enzyme, colorimetric absorbance read-out; actives 0.78% (n = 360,000); AID 602399, 2012; in the data active = inhibition above about 26%
Rpn11 confirm: Rpn11 (PSMD14) deubiquitinase inhibitors, confirmation, biochemical, fluorescence polarization, single concentration. shares compounds with Rpn11 block. purified human 26S proteasome, Ub4-pepOG fluorescence polarization; proteasome pretreated with epoxomicin. inhibition, % at 20 µM. actives 29% (n = 1,900). AID 602318, 2012
MMP-2 inh: MMP-2 enzyme inhibition, confirmation, counter-screen for RPN11 inhibitor project, biochemical, fluorescence, single concentration | shares compounds with Rpn11 block | recombinant MMP-2, FRET peptide cleavage fluorescence | inhibition, % at 20 µM | actives 4% (n = 1,900) | AID 602330, 2012;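 note: human MMP-2 activated beforehand with APMA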
Thrombin inh: bovine thrombin protease inhibition, confirmation, counter-screen for Rpn11 inhibitor project, biochemical, fluorescence polarization, single concentration. shares compounds with Rpn11 block. bovine thrombin cleavage of Ub4-pepOG. inhibition, % at 20 µM. actives 13% (n = 1,900). AID 602333, 2012;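 active = mean inhibition at least 40% at 20 µM, or signal 3 deviations below plate average, so some actives read negative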
Each line names hits and unclear results; the compound was inactive in the other large screens (follow-up assays come after a bar, where shown). The list is not random: actives were taken first. Their share in the collection is about 2.7%. Cut-off read from the data, not from the text of the source, unless noted: active = inhibition above about 40%; inactive = the rest.

O=[N+]([O-])c1ccc(N/N=C/c2cccnc2)cc1	none
O=C(N/N=C\c1cc([N+](=O)[O-])ccc1N1CCCC1)c1ccccn1	none
COc1ccc(CCNC(=O)CN(C2CCCCC2)S(C)(=O)=O)cc1	Rpn11 block 114.0 | Rpn11 confirm inactive | MMP-2 inh inactive | Thrombin inh inactive
Cc1cccc(CSc2cccc3cccnc23)c1	Rpn11 block 70 | Rpn11 confirm 42 | MMP-2 inh inactive | Thrombin inh inactive
CC1=C(C(=O)N(C)C)CC(CC(=O)NCCCCc2ccccc2)C(=O)N1CCCN1CCCC1=O (centres undefined)	none (no result: TPT1 inh, PP1 counter)
CCOc1ccc(C(=O)CCC(=O)N2CCC(C(=O)OC)CC2)cc1	Rpn11 block 48 | Rpn11 confirm inactive | MMP-2 inh inactive | Thrombin inh inactive
NS(=O)(=O)c1ccc(Nc2nc(-c3ccc(O)cc3)cs2)cc1	none
COc1ccc2[nH]cc(CCNC(=O)c3ccccc3Cl)c2c1	Rpn11 block 58.8 | Rpn11 confirm inactive | MMP-2 inh inactive | Thrombin inh inactive
Cc1ccc(CSc2cc(C)[nH]c(=O)n2)cc1	Rpn11 block 64.2 | Rpn11 confirm inactive | MMP-2 inh inactive | Thrombin inh inactive
CCN(CC)S(=O)(=O)c1cc(OC)ccc1N=Nc1ccc(O)c2ncccc12	Rpn11 block 50 (no result: TPT1 inh, PP1 counter) | Rpn11 confirm 48 | MMP-2 inh 43 | Thrombin inh inactive
COc1cccc(/C=N/NC(=O)c2[nH]c(C)c(C(=O)N/N=C/c3cccc(OC)c3)c2C)c1	Rpn11 block 57 | Rpn11 confirm 45 | MMP-2 inh inactive | Thrombin inh inactive
O=C(COC(=O)c1ccc[nH]c1=O)NC1CC1	none (no result: TPT1 inh, PP1 counter)
Cc1c2ccccc2c(C)c2c1ccc1ccccc12	none
CCC(=O)N(CCc1ccccc1)Cc1cc2cccc(C)c2[nH]c1=O	none
O=C(N/N=C/c1ccc(Cl)c([N+](=O)[O-])c1)c1ccc2c(c1)OCCO2	Rpn11 block 127 (no result: TPT1 inh, PP1 counter) | Rpn11 confirm inactive | MMP-2 inh 54 | Thrombin inh inactive
COc1cc(/C=N/NC(=O)C(Cc2c[nH]c3ccccc23)NC(=O)OCC(C)C)cc([N+](=O)[O-])c1O (centres undefined)	none
C=CCN1C(=O)CSC1=Nc1ccc(C(=O)O)cc1	none
O=C1c2c(O)cccc2C(C2OC(CO)[C@@H](O)[C@H](O)[C@H]2O)c2cc(CO)cc(O)c21 (some centres undefined)	none (no result: TPT1 inh)
Cc1nc(-c2ccc(F)cc2)c(CC(=O)N(C)CC(=O)Nc2cccc(F)c2)s1	none (no result: TPT1 inh, PP1 counter)
COc1cc(CN2c3ccccc3C(=O)CS2(=O)=O)cc(OC)c1	Rpn11 block 58 (no result: TPT1 inh, PP1 counter) | Rpn11 confirm 82 | MMP-2 inh inactive | Thrombin inh inactive
CCOC(=O)c1ccc(NS(=O)(=O)c2c(C)nc3sccn3c2=O)cc1	none
O=C(Nc1nc2ccsc2c(=O)s1)c1ccc(F)cc1	Rpn11 block 43 | Rpn11 confirm inactive | MMP-2 inh inactive | Thrombin inh inactive
COCCn1c(=S)[nH]c2cc(C(=O)N3CC(C)CC(C)C3)ccc2c1=O (centres undefined)	none
Cc1ccc(S(=O)(=O)N2C[C@H]3[C@H]4C(=O)N(c5ccccc5)C(=O)[C@H]4C[C@H](OC(=O)NCc4ccccc4)[C@@]3(O)C2)cc1	none (no result: TPT1 inh, PP1 counter)
O=C(NNC(=S)NCC1CCCO1)c1cc(Br)ccc1Cl (centres undefined)	none
NC(=O)CC(NC(=O)Cc1ccc(Cl)cc1)c1ccc(NC2CCCC2)c([N+](=O)[O-])c1 (centres undefined)	Rpn11 block 45 | Rpn11 confirm 47 | MMP-2 inh inactive | Thrombin inh inactive
CC(=O)Oc1cccc(/C=C2\C=C(c3ccc(C)cc3)OC2=O)c1	none
COc1ccc(OC)c(NC(=O)CSc2sc3c(O)cc(=O)[nH]c3c2C#N)c1	none
COC(=O)CSc1nc2sc3c(c2c(=O)n1-c1ccccc1)CCN(C)C3	none
COc1ccc(NC(=O)n2ncc3cc(Cl)ccc32)cc1OC	none
CCCCN=C1NN=C(c2cc3ccccc3o2)CS1	Rpn11 block 46 | Rpn11 confirm inactive | MMP-2 inh inactive | Thrombin inh inactive
CCc1ccc(OCC(=O)NNC(=O)CSc2ncnc3sc(C)c(C)c23)cc1	Rpn11 block 60 | Rpn11 confirm inactive | MMP-2 inh inactive | Thrombin inh inactive
Cn1cnnc1SCC(=O)Nc1ccc2nc(SCc3ccccc3)sc2c1	Rpn11 block 63.5 | Rpn11 confirm inactive | MMP-2 inh inactive | Thrombin inh inactive
C[C@H]1CN([C@@H](C)CO)C(=O)CCCn2nncc2CO[C@H]1CN(C)S(=O)(=O)c1ccc2c(c1)OCCCO2	none (no result: TPT1 inh, PP1 counter)
COc1ccc(CN2CCNC(=O)C2CC(=O)N(C)Cc2nccn2C)cc1OC (centres undefined)	Rpn11 block 47 | Rpn11 confirm inactive | MMP-2 inh inactive | Thrombin inh inactive
Cc1sc2ncnc(SCC(=O)NCC(C)C)c2c1C	none
Cc1ccc(C(=O)O)cc1-c1ccc(C=C2C(=O)c3ccccc3C2=O)o1	Rpn11 block 99, TPT1 inh 30 | Rpn11 confirm inactive | MMP-2 inh inactive | Thrombin inh inactive
CC(=O)Oc1ccc(C(=O)Nc2cccc(C(=O)NC(C)(C)C)c2)cc1	none
